{
  "source": "PubChem BioAssay",
  "note": "Values without a mark were called inactive. Active and inactive are the calls of the source.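 How the source made its calls, unless noted: active means viability at or below 10% of carrier control in both of two separate runs; inconclusive means viability at or below 10% in only one of the two runs; inactive means the rest.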",
  "data": [
    {"assay": "reduced viability of SK-BR-3 breast cancer cells – cell-based, 24 h, human, pilot screen (AID 572);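 further: compound exposure lasted between 18 and 24 h rather than exactly 24 h; 100% = carrier-treated control wells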", "details": "SK-BR-3 viability, CellTiter-Glo luminescence, at 10 µM, active compounds read low", "units": {"viability": "%"}, "values": [
      {"smiles": "O=c1[nH]c2ccccc2nc1NCCN1CCOCC1", "viability": 97.5},
      {"smiles": "c1ccc(Nc2ccccc2Nc2ccccn2)nc1", "viability": 138},
      {"smiles": "COc1ccc(-n2c(COc3cccc(C)c3)nnc2SCC(=O)NCc2ccco2)cc1", "viability": 126},
      {"smiles": "C=CCc1cc(C(=O)N2CCCCC2)ccc1O", "viability": 104},
      {"smiles": "CCCC(=O)Nc1ccc2oc(-c3cccnc3)nc2c1", "viability": 109},
      {"smiles": "Cc1ccccc1-n1c(=O)cc(N2CCN(C(=O)c3ccco3)CC2)[nH]c1=O", "viability": 86},
      {"smiles": "O=C(O)CN1C(=O)C2(OCCCO2)c2ccccc21", "viability": 86.5},
      {"smiles": "CC(C)(C)C(=O)/C=C(\\N)c1ccccn1", "viability": 102},
      {"smiles": "CCOC(=O)C1CCCN(c2c(N3CCN(c4ccccn4)CC3)c(=O)c2=O)C1", "note": "(stereo not given)", "viability": 86.5},
      {"smiles": "CC1CCN(S(=O)(=O)c2ccc(S(=O)(=O)NCC(=O)C(C)(C)C)cc2)CC1", "viability": 108},
      {"smiles": "O=C(CSc1nnc2scc(-c3ccccc3)n12)N1CCN(Cc2ccccc2)CC1", "viability": 89},
      {"smiles": "CC1(C)CNC(=O)CC(C)(C)N1O", "viability": 90},
      {"smiles": "Cc1cc(NC(=O)CCOc2ccccc2)no1", "viability": 85.5},
      {"smiles": "CCOc1ccc2cc(C#N)c(SCC(=O)N3CCCC3)nc2c1", "viability": 71.5},
      {"smiles": "COc1cccc(Oc2cnc(N)nc2-c2ccc(OC)cc2O)c1", "viability": 91.5},
      {"smiles": "CCOC(OCC)P(=O)(C(C)C)C(C)C", "viability": 87},
      {"smiles": "O=C1C(C=NCCCn2ccnc2)=C(O)c2ccccc21", "viability": 83},
      {"smiles": "CCCN(S(=O)(=O)c1ccc(OCC)cc1)S(=O)(=O)c1cccs1", "viability": 89},
      {"smiles": "N#Cc1nc(COc2ccc(Br)cc2)oc1N1CCCC1", "viability": 99},
      {"smiles": "CCOC(=O)N1CCN(Cc2cc(=O)oc3ccc4ccccc4c23)CC1", "viability": 91.5},
      {"smiles": "COc1ccc(OC)c(C2C3=C(CCCC3=O)Nc3c2c(=O)n(C)c(=O)n3C)c1", "note": "(stereo not given)", "viability": 106},
      {"smiles": "CCOc1ccc(C2CC(=O)NC3=C2C(=O)CCC3)cc1Cl", "note": "(stereo not given)", "viability": 108},
      {"smiles": "COc1ccc2nc(NC(=O)c3ccoc3C)sc2c1", "viability": 99},
      {"smiles": "O=C(NCC(=O)N1CCC(N2CCCCC2)CC1)C1CCCCC1", "viability": 88.5},
      {"smiles": "O=C(NCCN1CCOCC1)c1ccc2c(c1)N(Cc1ccccc1)C(=O)CS2", "viability": 89.5},
      {"smiles": "CCC(c1nnnn1Cc1ccco1)N(CCc1ccccc1)Cc1cc2cccc(C)c2[nH]c1=O", "note": "(stereo not given)", "viability": 105},
      {"smiles": "CC(C)=CCCC(C)N(C=O)C(C)CCC=C(C)C", "note": "(stereo not given)", "viability": 84.5},
      {"smiles": "Cc1c(C(=O)NCc2cccnc2)oc2ccc(S(=O)(=O)N3CCCCC3)cc12", "viability": 71.5},
      {"smiles": "Cc1ccc(C(C)C)c(OCCn2c(=O)oc3ccccc32)c1", "viability": 89},
      {"smiles": "CCn1nc(C(=O)OCC(=O)N2CCc3ccccc32)c2ccccc2c1=O", "viability": 99.5},
      {"smiles": "COC(=O)c1cc(-c2c(C)oc3cc(O)ccc3c2=O)c(C)o1", "viability": 100},
      {"smiles": "CCOC(=O)N1CCN(S(=O)(=O)c2ccc(OCC)c(C)c2)CC1", "viability": 110},
      {"smiles": "CC1CC(=O)C2=C(C1)OC(N)=C(C#N)C2c1coc2ccccc2c1=O", "note": "(stereo not given)", "viability": 108},
      {"smiles": "COc1ccc(-c2nnc(SCCC(=O)O)n2-c2ccccc2)cc1", "viability": 113},
      {"smiles": "CCCCn1c(SCC(=O)Nc2ccc(OC)cc2)nc2ccc(N3CCOCC3)cc2c1=O", "viability": 94.5},
      {"smiles": "CCOC(=O)c1cc2cc(F)ccc2nc1C", "viability": 103},
      {"smiles": "Cc1nc2ccccn2c1C(=O)NCCCN1CCOCC1", "viability": 91.5},
      {"smiles": "Cc1cc(-c2ccccc2)c2c3c(cn2n1)c(=O)n(C)c(=O)n3C", "viability": 108},
      {"smiles": "CCOC(=O)N1CCC(O)(c2cc(C)c(C)cc2C)CC1", "viability": 102},
      {"smiles": "O=C(C1CCCN(S(=O)(=O)c2cccnc2)C1)N1CCN(c2ccccn2)CC1", "note": "(stereo not given)", "viability": 93.5}
    ]},
    {"assay": "HUVEC growth inhibition – cell-based, human, primary screen (AID 575;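 active means viability at or below 30% in both replicate assays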;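 further: 100% = median of untreated cell wells with 0.1% DMSO on each plate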)", "details": "HUVEC proliferation, CellTiter-Glo luminescence, 72 h; at 10 µM; active compounds read low", "outline": "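Material: primary human umbilical vein endothelial cells / Schedule: 72 h exposure, 37 °C, 5% CO2, 30 min RT equilibration / Signal: ATP-based CellTiter-Glo luminescent read / Read-out basis: percent of median DMSO-control luminescence / Control set: 32 DMSO-only cell-control wells (high), 32 MePR drug-control wells (low) per plate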", "values": [
      {"smiles": "O=c1[nH]c2ccccc2nc1NCCN1CCOCC1", "viability": "114%"},
      {"smiles": "c1ccc(Nc2ccccc2Nc2ccccn2)nc1", "viability": "95.8%"},
      {"smiles": "COc1ccc(-n2c(COc3cccc(C)c3)nnc2SCC(=O)NCc2ccco2)cc1", "viability": "84.4%"},
      {"smiles": "C=CCc1cc(C(=O)N2CCCCC2)ccc1O", "viability": "88%"},
      {"smiles": "CCCC(=O)Nc1ccc2oc(-c3cccnc3)nc2c1", "viability": "93.6%"},
      {"smiles": "Cc1ccccc1-n1c(=O)cc(N2CCN(C(=O)c3ccco3)CC2)[nH]c1=O", "viability": "100%"},
      {"smiles": "O=C(O)CN1C(=O)C2(OCCCO2)c2ccccc21", "viability": "101%"},
      {"smiles": "CC(C)(C)C(=O)/C=C(\\N)c1ccccn1", "viability": "119%"},
      {"smiles": "CCOC(=O)C1CCCN(c2c(N3CCN(c4ccccn4)CC3)c(=O)c2=O)C1", "note": "(stereo not given)", "viability": "86.7%"},
      {"smiles": "CC1CCN(S(=O)(=O)c2ccc(S(=O)(=O)NCC(=O)C(C)(C)C)cc2)CC1", "viability": "92.7%"},
      {"smiles": "O=C(CSc1nnc2scc(-c3ccccc3)n12)N1CCN(Cc2ccccc2)CC1", "viability": "103%"},
      {"smiles": "CC1(C)CNC(=O)CC(C)(C)N1O", "viability": "101%"},
      {"smiles": "Cc1cc(NC(=O)CCOc2ccccc2)no1", "viability": "87%"},
      {"smiles": "CCOc1ccc2cc(C#N)c(SCC(=O)N3CCCC3)nc2c1", "viability": "85.3%"},
      {"smiles": "COc1cccc(Oc2cnc(N)nc2-c2ccc(OC)cc2O)c1", "viability": "67.1%"},
      {"smiles": "CCOC(OCC)P(=O)(C(C)C)C(C)C", "viability": "103%"},
      {"smiles": "O=C1C(C=NCCCn2ccnc2)=C(O)c2ccccc21", "viability": "105%"},
      {"smiles": "CCCN(S(=O)(=O)c1ccc(OCC)cc1)S(=O)(=O)c1cccs1", "viability": "88.1%"},
      {"smiles": "N#Cc1nc(COc2ccc(Br)cc2)oc1N1CCCC1", "viability": "89.4%"},
      {"smiles": "CCOC(=O)N1CCN(Cc2cc(=O)oc3ccc4ccccc4c23)CC1", "viability": "79.9%"},
      {"smiles": "COc1ccc(OC)c(C2C3=C(CCCC3=O)Nc3c2c(=O)n(C)c(=O)n3C)c1", "note": "(stereo not given)", "viability": "103%"},
      {"smiles": "CCOc1ccc(C2CC(=O)NC3=C2C(=O)CCC3)cc1Cl", "note": "(stereo not given)", "viability": "88.4%"},
      {"smiles": "COc1ccc2nc(NC(=O)c3ccoc3C)sc2c1", "viability": "23.9% (active)"},
      {"smiles": "O=C(NCC(=O)N1CCC(N2CCCCC2)CC1)C1CCCCC1", "viability": "106%"},
      {"smiles": "O=C(NCCN1CCOCC1)c1ccc2c(c1)N(Cc1ccccc1)C(=O)CS2", "viability": "97.8%"},
      {"smiles": "CCC(c1nnnn1Cc1ccco1)N(CCc1ccccc1)Cc1cc2cccc(C)c2[nH]c1=O", "note": "(stereo not given)", "viability": "69.2%"},
      {"smiles": "CC(C)=CCCC(C)N(C=O)C(C)CCC=C(C)C", "note": "(stereo not given)", "viability": "76.3%"},
      {"smiles": "Cc1c(C(=O)NCc2cccnc2)oc2ccc(S(=O)(=O)N3CCCCC3)cc12", "viability": "65.6%"},
      {"smiles": "Cc1ccc(C(C)C)c(OCCn2c(=O)oc3ccccc32)c1", "viability": "87.9%"},
      {"smiles": "CCn1nc(C(=O)OCC(=O)N2CCc3ccccc32)c2ccccc2c1=O", "viability": "88.2%"},
      {"smiles": "COC(=O)c1cc(-c2c(C)oc3cc(O)ccc3c2=O)c(C)o1", "viability": "91.3%"},
      {"smiles": "CCOC(=O)N1CCN(S(=O)(=O)c2ccc(OCC)c(C)c2)CC1", "viability": "88.9%"},
      {"smiles": "CC1CC(=O)C2=C(C1)OC(N)=C(C#N)C2c1coc2ccccc2c1=O", "note": "(stereo not given)", "viability": "95.1%"},
      {"smiles": "COc1ccc(-c2nnc(SCCC(=O)O)n2-c2ccccc2)cc1", "viability": "96.1%"},
      {"smiles": "CCCCn1c(SCC(=O)Nc2ccc(OC)cc2)nc2ccc(N3CCOCC3)cc2c1=O", "viability": "72.4%"},
      {"smiles": "CCOC(=O)c1cc2cc(F)ccc2nc1C", "viability": "120%"},
      {"smiles": "Cc1nc2ccccn2c1C(=O)NCCCN1CCOCC1", "viability": "109%"},
      {"smiles": "Cc1cc(-c2ccccc2)c2c3c(cn2n1)c(=O)n(C)c(=O)n3C", "viability": "84.3%"},
      {"smiles": "CCOC(=O)N1CCC(O)(c2cc(C)c(C)cc2C)CC1", "viability": "109%"},
      {"smiles": "O=C(C1CCCN(S(=O)(=O)c2cccnc2)C1)N1CCN(c2ccccn2)CC1", "note": "(stereo not given)", "viability": "103%"}
    ]}
  ]
}
